# Like-named read-outs stand apart in the source and are kept apart here. Where a SMILES comes first, the peptide text is derived from it. Bridges are numbered along the chain shown (N, C = ends). [ ]: non-standard residue; d: D form. The star is where a group is joined. X1 = CC[C@H](C)CCCCC(=O)*; Dab = NCC[C@H](N)C(=O)O
# What was measured:
# human AGP [1] = test: Fluorometric assay: direct titration of fluorescent probe into AGP; settings: for binding to AGP by direct fluorometric titration: emission did not plateau where seen, no Kd derived
# human AGP [2] = test: in vitro; settings: pH 7.4
# human AGP [3] = test: Isothermal titration calorimetry; format: binding; settings: for Kd: 25 °C
# How it was run: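 Human AGP (63 μM) in 20 mM HEPES pH 7.0, degassed, was titrated with 80 × 3-μL injections of 10–13 mM test compound at 240-s intervals, stirred at 307 rpm. Runs were at 37 °C, with one compound also at 15, 20, 25 and 30 °C. Delipidation was on lipidex 1000 in 20 mM HEPES pH 7.4 at 37 °C. Heat of dilution was subtracted, and n and ΔH came from a one-set-of-sites fit.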
# human AGP [4] = test: Surface plasmon resonance; format: binding; settings: for SPR binding response at single concentrations: 100 μM and 300 μM of each compound
# How it was run: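 AGP was thiol-coupled (PDEA/EDC, MES pH 5.0) to a CM5 chip at 5000 RU, with PBS pH 7.4 running buffer at 25 °C. Compound series were 3-fold dilutions from 3 mM, plus single 100 and 300 μM injections, at 50 μL/min: 30 s association, 60 s dissociation. Response was read 10 s before association ended, reference-subtracted and MW-normalised. Glycine pH 1.7 regenerated the chip; chlorpromazine served as surface control. Runs were done ≥3 times.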
# human AGP [5] = test: Fluorometric probe displacement assay; settings: for displacement of BODIPY-PL2 from AGP: probe BODIPY-PL2
# [6] = cited from earlier work
# [7] = human plasma; equilibrium dialysis; cited from earlier work
# human AGP [8] = test: in vitro; settings: pH 7.4, Ki
# [9] = cited from earlier work; remark: listed apart in the source
# [10] = rats; cited from earlier work
# [11] = test system: human α-1-acid glycoprotein (AGP); test: Fluorometric probe displacement assay; settings: human
compound,measurement,setting,value
[Dansyl-Lys]^1 polymyxin B3 [[Dansyl-Lys^1]PmB3],binding to AGP by direct fluorometric titration,human AGP [1],weak AGP affinity
"CCN(CC)c1ccc2nc3c4ccccc4c(=O)cc-3oc2c1 [NR, Nile Red]",Kd at 2 min,human AGP [2],0.91 ± 0.2 µM
"2-(4,4-difluoro-5-methyl-4-bora-3a,4a-diaza-s-indacene-3-dodecanoyl)-1-hexadecanoyl-sn-glycero-3-phosphocholine [BODIPY-PL2]",binding to AGP by direct fluorometric titration,human AGP [1],apparent weak affinity
colistin methanesulfonate [CMS],binding affinity for AGP by ITC,human AGP [3],no detectable binding affinity
same,SPR binding response at single concentrations,human AGP [4],very poor responses
same,concentration dependence of SPR binding,human AGP [4]; concentration series 3 mM to 1.3 μM,not concentration dependent
same,ability to displace the probes,"human AGP [5]; ANS, Auramine O, Nile Red",no ability to displace any of the probes
Colistin nona-peptide [colistin NP],binding affinity for AGP by ITC,human AGP [3],no detectable binding affinity
same,SPR binding response at single concentrations,human AGP [4],very poor responses
Polymyxin B [PmB],Kd,"human AGP [3]; read-out: Kd, delipidated AGP, delipidated sample",210 µM
same,Kd,"human AGP [3]; read-out: Kd, non-delipidated AGP, non-delipidated sample",103 µM
same,"plasma protein binding, critically ill septic patients",[6]; critically ill septic patients,more than 90%
same,"plasma protein binding, healthy subjects",[6]; healthy subjects,around 56%
same,bound to plasma,[7],over 50%
same,SPR binding response at single concentrations,human AGP [4],highest response
same,displacement of BODIPY-PL2 from AGP,human AGP [5],unable to produce any discernible displacement
same,Ki,"human AGP [5]; read-out: Ki values (text summary over probes), titration of probe-AGP solutions",> 200 µM
same,Ki,"human AGP [5]; read-out: Ki, displacement of ANS, probe ANS, 20°C, mean ± SE, n = 3 unless otherwise indicated, ND = not detected",225 ± 49 µM
CN(C)CCCN1c2ccccc2Sc2ccc(Cl)cc21 [Chlorpromazine],displacement of BODIPY-PL2 from AGP,human AGP [5],able to compete with BODIPY-PL2
same,Ki at 2 min,human AGP [8]; displacement of ANS,0.14 ± 0.01 µM
same,Ki at 2 min,human AGP [8]; displacement of AO,2.8 ± 0.2 µM
same,Ki at 2 min,human AGP [8]; displacement of NR,0.67 ± 0.05 µM
"CC[C@H](C)CCCCC(=O)N[C@@H](CCN)C(=O)N[C@H](C(=O)N[C@@H](CCN)C(=O)N[C@H]1CCNC(=O)[C@H]([C@@H](C)O)NC(=O)[C@H](CCN)NC(=O)[C@H](CCN)NC(=O)[C@H](CC(C)C)NC(=O)[C@@H](CC(C)C)NC(=O)[C@H](CCN)NC1=O)[C@@H](C)O [Colistin, colistin] (X1-[Dab]T[Dab][Dab][Dab][dL]L[Dab][Dab]T; lactam 4-C (inferred); N-terminus assumed)",bound to plasma,[7],over 50%
same,level of plasma protein binding in neutropenic infected mice compared to healthy mice,[9],greater
same,plasma protein binding,[10],55–57%
same,Ki,"[11]; Ki values (text summary over probes), titration of probe-AGP solutions",> 200 µM
same,Ki,"[11]; Ki, displacement of ANS, probe ANS, 20°C, mean ± SE, n = 3 unless otherwise indicated, ND = not detected",351 ± 188 µM
same,displacement of BODIPY-PL2 from AGP,human AGP [5],unable to produce any discernible displacement
"O=S(=O)(O)c1cccc2cccc(Nc3ccccc3)c12 [ANS, 1-anilino-8-naphthalene sulfonic acid]",Kd at 2 min,"human AGP [1]; human, pH 7.4",0.87 ± 0.07 µM
"CCCCCCCCCCCCCCCC(=O)OC[C@H](COP(=O)(O)OCCNC(=O)CCc1ccc2n1[B-](F)(F)[N+]1=C(C)C=C(C)C1=C2)OC(=O)CCCCCCCCCCCCCCC.CCN(CC)CC [BODIPY-PL1, N-(4,4-difluoro-5,7-dimethyl-4-bora-3a,4a-diaza-s-indacene-3-propionyl)-1,2-dihexa-decanoyl-sn-glycero-3-phosphoethanolamine, triethylammonium salt]",binding to AGP by direct fluorometric titration,human AGP [1],no fluorescence emission observed

# From publication PMC3448962 (Biochemical pharmacology, 2012)
